Test results as given in ChEMBL document CHEMBL3588770, “Novel spirohydantoin derivative as a potent multireceptor-active antipsychotic and antidepressant agent” (Bioorg Med Chem, 2015).
Active and inactive are the calls of the source. No cut-off for these calls is given here.

Columns and labels:
[1] = target: D(2) dopamine receptor (Homo sapiens) (UniProt P14416); assay: Antagonist activity at human recombinant D2 receptor expressed in HEK293 cells assessed as inhibition of dopamine-induced response at 1 uM; format: cell-based
Method in brief: (§1)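 Functional assays run by a contract lab on CHO or HEK-293 cells stably expressing the human receptor. Read-out was intracellular cAMP, IP1 or Ca2+ release. A single test concentration of 1.0E-06 was used, in duplicate. Data are mean % of the control response.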

[2] = target: D(3) dopamine receptor (Homo sapiens) (UniProt P35462); assay: Antagonist activity at human recombinant D3 receptor expressed in CHO cells assessed as inhibition of dopamine-induced intracellular cAMP release at 1 uM by HTRF method; format: functional, cell-based; method in brief: as §1
[3] = target: T1, D(4) dopamine receptor (Homo sapiens) (UniProt P21917); assay: Agonist activity at human recombinant D4 receptor expressed in CHO cells assessed as intracellular cAMP release at 1 uM by HTRF method; format: functional, cell-based; method in brief: as §1
T1 sequence (whole entry): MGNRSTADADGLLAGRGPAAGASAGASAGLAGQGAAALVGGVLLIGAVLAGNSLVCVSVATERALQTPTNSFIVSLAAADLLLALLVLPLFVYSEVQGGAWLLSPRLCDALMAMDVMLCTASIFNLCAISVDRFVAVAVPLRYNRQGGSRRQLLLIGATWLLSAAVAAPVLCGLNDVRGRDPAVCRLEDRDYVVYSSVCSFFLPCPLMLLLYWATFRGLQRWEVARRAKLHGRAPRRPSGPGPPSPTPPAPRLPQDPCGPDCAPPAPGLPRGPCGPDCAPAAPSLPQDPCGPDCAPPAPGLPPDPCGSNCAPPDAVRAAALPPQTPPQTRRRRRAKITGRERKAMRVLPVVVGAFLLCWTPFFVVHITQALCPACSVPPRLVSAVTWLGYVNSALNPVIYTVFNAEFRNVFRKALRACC

[4] = target: T1, D(4) dopamine receptor (Homo sapiens); assay: Antagonist activity at human recombinant D4 receptor expressed in CHO cells assessed as inhibition of dopamine-induced intracellular cAMP release at 1 uM by HTRF method; format: functional, cell-based; method in brief: as §1
[5] = target: 5-hydroxytryptamine receptor 7 (Homo sapiens) (UniProt P34969); assay: Agonist activity at human recombinant 5HT7 receptor expressed in CHO cells assessed as intracellular cAMP release at 1 uM by HTRF assay; format: functional, cell-based; method in brief: as §1
[6] = target: T2, Alpha-2C adrenergic receptor (Homo sapiens) (UniProt P18825); assay: Agonist activity at human recombinant alpha2C adrenoceptor expressed in CHO cells assessed as intracellular cAMP release at 1 uM by HTRF assay; format: functional, cell-based; method in brief: as §1
T2 sequence (whole entry): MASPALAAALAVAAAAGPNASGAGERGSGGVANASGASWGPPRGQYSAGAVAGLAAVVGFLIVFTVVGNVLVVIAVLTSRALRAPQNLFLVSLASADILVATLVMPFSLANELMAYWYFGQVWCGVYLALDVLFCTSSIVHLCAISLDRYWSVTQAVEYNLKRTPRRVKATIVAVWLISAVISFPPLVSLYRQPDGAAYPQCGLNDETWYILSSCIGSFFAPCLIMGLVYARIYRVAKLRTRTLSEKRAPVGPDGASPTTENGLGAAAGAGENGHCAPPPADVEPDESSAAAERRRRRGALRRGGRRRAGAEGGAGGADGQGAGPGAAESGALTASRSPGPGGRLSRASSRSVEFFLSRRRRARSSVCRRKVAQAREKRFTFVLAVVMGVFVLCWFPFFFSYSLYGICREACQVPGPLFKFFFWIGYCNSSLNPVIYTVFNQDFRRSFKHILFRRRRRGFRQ

Mus musculus [7] = assay: In vivo agonist activity at D2 receptor in ip dosed Swiss albino mouse assessed as induction of climbing behaviour; format: functional, organism-based
Mus musculus [8] = assay: In vivo partial agonist activity at 5HT1A receptor in CD-1 mouse assessed as change in body temperature at 10 mg/kg, ip measured after 30 mins (reference value: -0.1 degC); format: functional, organism-based
Method in brief: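 Male CD-1 mice, 7-9 per dose, dosed i.p. Rectal temperature was recorded at 30, 60, 90 and 120 min. Results are the change from basal temperature taken at the start of the experiment.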

Mus musculus [9] = assay: In vivo partial agonist activity at 5HT1A receptor in CD-1 mouse assessed as change in body temperature at 10 mg/kg, ip measured after 60 mins (reference value: -0.1 degC); format: functional, organism-based
Method in brief: (§2)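 Male CD-1 mice, 7-9 per dose, compound suspended in 1% aqueous Tween 80 and given i.p. at 10 ml/kg. Rectal temperature was taken by thermometer 30, 60, 90 and 120 min after dosing. Change (Δt) is expressed against basal temperature measured at the start. Mean ± SEM, one-way ANOVA with Bonferroni test.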

Mus musculus [10] = assay: In vivo partial agonist activity at 5HT1A receptor in CD-1 mouse assessed as change in body temperature at 5 mg/kg, ip measured after 90 mins (reference value: -0.1 degC); format: functional, organism-based; method in brief: as §2
Rattus norvegicus [11] = assay: Induction of lower lip retraction in Wistar rat at 5 to 40 mg/kg, ip; format: functional, organism-based
Rattus norvegicus [12] = assay: Inhibition of 8-OH-DPAT-induced lower lip retraction in Wistar rat at 5 to 40 mg/kg, ip administered 45 mins before 8-OH-DPAT administration; format: functional, organism-based
Method in brief: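 Wistar rats, 5-6 per dose, given compound i.p. (1% Tween 80 suspension) 45 min before 8-OH-DPAT (1 mg/kg). Lower lip retraction was scored 15, 30 and 45 min after 8-OH-DPAT on a 0/0.5/1 scale (incisor visibility), giving a maximum total of 3. Mean ± SEM, ANOVA with Bonferroni test.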

Mus musculus [13] = assay: In vivo antagonist activity at 5HT2A receptor in ip dosed Swiss albino mouse assessed as inhibition of (+/-)-DOI-induced head twitch response; format: functional
Method in brief: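 Male Swiss albino mice, 5-6 per dose, habituated 20 min in glass cages. Compound was given i.p. 60 min pretest. Head twitches were induced by (±)DOI 2.5 mg/kg and counted for 20 min. ID50 is the dose inhibiting twitches by 50%.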

Mus musculus [14] = assay: Toxicity in ip dosed spontaneous locomotor activity CD-1 mouse model assessed as dose required to cause sedation; format: organism-based; settings: in vivo
Method in brief: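 CD-1 mice, 8-10 per dose, with compound given i.p. in 1% Tween 80 suspension 60 min before testing. After 30 min habituation in individual cages, ambulation (channel crossings) was counted over 1 h, recorded every 5 min. Mean ± SEM, one-way ANOVA with Bonferroni test.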

Mus musculus [15] = assay: Anti-depressant like activity in Swiss albino mouse assessed as shortening of immobility time at 5 mg/kg, ip by forced swim test; format: functional
Method in brief: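 Forced swim test in male Swiss albino mice, 7-9 per dose. Compound was given i.p. in 1% Tween 80 at 10 ml/kg, 60 min pretest. Mice swam for 6 min in a cylinder with 6 cm of water at 23-25 °C. Immobility was scored over the last 4 min. Analysis was one-way ANOVA with Bonferroni.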

Mus musculus [16] = assay: Antianxiety-like activity in Swiss albino mouse assessed as number of punished crossings at 0.312 to 5 mg/kg, ip by four-plate test; format: functional, organism-based
Method in brief: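 Four-plate test in male Swiss albino mice, 8-10 per dose, dosed i.p. in Tween 80 vehicle. After 15-s habituation, a 0.8 mA, 0.5 s foot shock was given at each plate crossing, with a 3 s shock-free interval. Punished crossings were counted over a 1-min session.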

Mus musculus [17] = species on record: Mus musculus; assay: Ratio of MED for catalepsy in CD-1 mouse to ED50 for antipsychotic activity in CD-1 mouse

Sequence of D(2) dopamine receptor (Homo sapiens) (P14416 whole entry): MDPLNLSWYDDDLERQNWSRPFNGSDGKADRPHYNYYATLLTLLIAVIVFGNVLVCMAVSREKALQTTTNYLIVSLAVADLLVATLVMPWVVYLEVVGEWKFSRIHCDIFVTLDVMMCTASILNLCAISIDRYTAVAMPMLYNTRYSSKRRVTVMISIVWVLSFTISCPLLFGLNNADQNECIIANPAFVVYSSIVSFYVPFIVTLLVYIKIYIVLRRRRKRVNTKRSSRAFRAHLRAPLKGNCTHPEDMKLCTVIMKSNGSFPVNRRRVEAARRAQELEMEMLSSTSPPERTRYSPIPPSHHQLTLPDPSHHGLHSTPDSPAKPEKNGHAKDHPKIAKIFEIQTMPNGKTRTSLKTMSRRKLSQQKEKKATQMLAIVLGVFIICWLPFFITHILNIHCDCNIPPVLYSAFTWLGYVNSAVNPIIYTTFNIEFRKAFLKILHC
Sequence of D(3) dopamine receptor (Homo sapiens) (P35462 whole entry): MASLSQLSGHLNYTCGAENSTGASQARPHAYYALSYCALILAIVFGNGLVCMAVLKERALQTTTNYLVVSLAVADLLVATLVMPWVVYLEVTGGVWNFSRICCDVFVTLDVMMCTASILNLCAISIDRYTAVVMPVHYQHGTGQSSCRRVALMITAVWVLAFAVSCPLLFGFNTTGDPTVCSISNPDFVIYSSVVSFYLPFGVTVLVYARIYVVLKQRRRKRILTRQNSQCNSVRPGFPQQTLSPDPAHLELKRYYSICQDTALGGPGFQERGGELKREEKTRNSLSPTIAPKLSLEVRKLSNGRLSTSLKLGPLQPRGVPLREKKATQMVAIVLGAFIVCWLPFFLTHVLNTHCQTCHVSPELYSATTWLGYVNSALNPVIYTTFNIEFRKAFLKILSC
Sequence of 5-hydroxytryptamine receptor 7 (Homo sapiens) (P34969 whole entry): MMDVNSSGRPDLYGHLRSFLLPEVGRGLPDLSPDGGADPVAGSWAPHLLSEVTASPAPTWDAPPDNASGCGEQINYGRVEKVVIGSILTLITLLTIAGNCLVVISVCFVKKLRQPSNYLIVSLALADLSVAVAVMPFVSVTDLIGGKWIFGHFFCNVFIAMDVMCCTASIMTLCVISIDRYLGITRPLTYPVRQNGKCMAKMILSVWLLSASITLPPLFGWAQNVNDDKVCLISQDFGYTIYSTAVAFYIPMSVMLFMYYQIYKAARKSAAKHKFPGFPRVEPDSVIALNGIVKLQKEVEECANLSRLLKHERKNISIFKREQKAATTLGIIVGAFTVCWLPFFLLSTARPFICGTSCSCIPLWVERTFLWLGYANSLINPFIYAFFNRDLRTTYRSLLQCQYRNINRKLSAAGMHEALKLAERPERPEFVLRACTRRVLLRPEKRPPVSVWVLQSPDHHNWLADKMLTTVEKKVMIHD

| inhibition [1] [%] | inhibition [2] [%] | Activity [3] [%] | inhibition [4] [%] | Activity [5] [%] | Activity [6] [%] | Structure (SMILES) | Activity (Mus musculus [7]) | deltaT (Mus musculus [8]) [°C] | deltaT (Mus musculus [9]) [°C] | deltaT (Mus musculus [10]) [°C] | Activity (Rattus norvegicus [11]) | inhibition (Rattus norvegicus [12]) | ED50 (Mus musculus [13]) [mg/kg] | Activity (Mus musculus [14]) [mg/kg] | inhibition in vivo at 5 mg/kg (Mus musculus [15]) [%] | Activity (Mus musculus [16]) | Ratio (Mus musculus [17]) |
| --- | --- | --- | --- | --- | --- | --- | --- | --- | --- | --- | --- | --- | --- | --- | --- | --- | --- |
| 85 | 66 | 27 | 75 | 6 | 15 | COc1ccccc1N1CCN(CCCCN2C(=O)NC3(CCc4ccccc43)C2=O)CC1 (stereo not drawn) | – | – | – | – | – | – | – | – | – | – | – |
| 91 | 53 | 15 | 84 | 6 | 20 | COc1ccccc1N1CCN(CCCCN2C(=O)NC3(CCCc4ccccc43)C2=O)CC1 (stereo not drawn) | inactive | -1.9 | -1.3 | -0.7 | inactive | Active | 19.6 | 2.5 | 45 | inactive | 50 |
